Results from different studies.
Lines come from different studies, so protocols differ.
Target: Cyclin-dependent kinase-like 1 (CDKL1, Homo sapiens, UniProt Q00532)

COc1ncc2cc3ccccc3nc2c1C#N gave a remaining binding of 100% (binding, competition with immobilised ligand; 5 µM).
With C[C@@H](c1cccc(C#N)c1)n1cc(Cl)cc(C(N)=O)c1=N the remaining binding was 100% (binding, competition with immobilised ligand; 1 µM).
With c1cnn2ncc(-c3ccnc(N4CCC45COC5)n3)c2c1 the remaining binding was 59% (binding; 1 µM).
For C[C@@H](c1ccc(-n2cnc3c(N)ncnc32)cc1)N1CCc2nn(C)c(Cc3ccccc3)c2C1=O, the remaining binding was 58% (binding, competition with immobilised ligand; 0.1 µM).
For c1ccc(N2CCN(Cc3nc4ccccc4[nH]3)CC2)nc1, the remaining binding was 78% (binding, competition with immobilised ligand; 1 µM).
With F[C@@H]1CCN(c2nccc(-c3cnn4ncccc34)n2)C1 the remaining binding was 89% (binding; 1 µM).
O=C(c1ccc(Nc2ncc(Cl)c(-c3cc4ccccc4s3)n2)cc1)N1CCC(N2CCCC2)CC1 gave a remaining binding of 51% (binding, competition with immobilised ligand; 1 µM).
O=C(Nc1c[nH]nc1C(=O)NC1CCNCC1)c1cc(F)cc(F)c1 has a remaining binding of 95% (binding, competition with immobilised ligand; 1 µM).
The remaining binding of Cc1cc(-n2nc(Cc3cc(F)cc(C(F)(F)F)c3)nc2C)ccc1C(N)=O is reported as 71% (cell-free assay, competition with immobilised ligand; 1 µM).
FC(F)(F)Oc1cccc(-c2cnc3ccc(-c4ccncc4)nn23)c1 gave a remaining binding of 68% (cell-free assay, competition with immobilised ligand; 5 µM).
The remaining binding of CN(C)c1ncc(F)c(-c2cnn3ncccc23)n1 is reported as 100% (binding; 1 µM).
The remaining binding of O=C(c1ccc(Nc2ncc(Cl)c(-c3ccc(Cl)s3)n2)cc1)N1CCC(N2CCCC2)CC1 is reported as 32% (binding, competition with immobilised ligand; 1 µM).
With CN(CCCC(F)(F)F)c1nccc(-c2cnn3ncccc23)n1 the remaining binding was 83% (binding; 1 µM).
C[C@H](c1ccnc(Nc2nc3ccc(-c4cc(N(C)C)ncn4)cc3[nH]2)c1)N1CCN(C(=O)CC(F)(F)F)CC1 gave a remaining binding of 100% (binding, competition with immobilised ligand; 0.1 µM).
COc1cnc(Nc2cccc(S(N)(=O)=O)c2)nc1N1CCN(c2ccccc2)CC1 has a remaining binding of 86% (binding, competition with immobilised ligand; 1 µM).
With Cc1cnn2ncc(-c3ccnc(N(C)C)n3)c2c1 the remaining binding was 73% (binding; 1 µM).
The remaining binding of N#Cc1ccc(Nc2ccc3[nH]c(=O)[nH]c3c2)c(Cl)c1 is reported as 84% (binding, competition with immobilised ligand; 1 µM).
With O=C(c1ccc(Nc2nccc(-c3cc4ccccc4s3)n2)cc1)N1CCC(N2CCCC2)CC1 the remaining binding was 71% (binding, competition with immobilised ligand; 1 µM).
C[C@@H]1CCN(c2nccc(-c3cnn4ncccc34)n2)C1 has a remaining binding of 70% (binding; 1 µM).
CC(=O)Nc1c(C(C)=O)c(=O)n(C)c2nc(-c3ccc(Cl)cc3Cl)c(-c3ccc(Cl)cc3)cc12 has a remaining binding of 100% (cell-free assay, competition with immobilised ligand; 1 µM).
With CCN1CCN(Cc2ccc(C(=O)Nc3ccc(C)c(Oc4ccc5c(c4)CC(=O)N5)c3)cc2C(F)(F)F)CC1 the remaining binding was 100% (binding, competition with immobilised ligand; 1 µM).
